Assay results gathered from unrelated publications.
Matrix: plasma

| Structure (SMILES) | system | conditions | bioavailability [%] |
| --- | --- | --- | --- |
| COc1ccc(N(Cc2csc(-c3ccccc3)n2)C(=O)CCCCCC(=O)NO)cc1 | female Sprague-Dawley rat | oral | 10.3 |
| COc1cc(-c2cc(C(C)=O)n3ccccc23)c(OC)cc1Cn1ccnc1 | male Sprague-Dawley rat | oral, 5 mg/kg | 50.3 |
| Cc1cc(S(=O)(=O)N[C@H]2CC[C@H](CN3CCN(c4cccc(NC5CCC(=O)NC5=O)c4)CC3)CC2)ccc1Nc1ncc(C(F)(F)F)c(N2CCC[C@](C)(O)C2)n1 (stereo partly shown) | rat | oral, 10 mg/kg | 13 |
| C[C@H]1Oc2cc(cnc2N)-c2c(nn(C)c2C#N)CN(C)C(=O)c2ccc(F)cc21 | Sprague-Dawley rat | oral | 8.6 |
| COc1nc(-c2cccc(-c3ccccc3)c2C)ccc1CNCCNC(=O)CCCCCCCCCCC(=O)N1CCN(CCNC(=O)c2cc3c(=O)n4cccc(C)c4nc3n(CCc3cccs3)c2=N)CC1 | male Sprague-Dawley rat | intraperitoneal, 4 mg/kg | 74.8 |
| CCCCC(=O)Nc1ccc(-c2ccc3ncn(CCC)c(=O)c3c2)cn1 | male rat | oral, 10 mg/kg | 21.1 |
| Cc1cc(S(=O)(=O)NC2CC(N3CCN(CC4CCN(c5ccc6c(c5F)n(C)c(=O)n6C5CCC(=O)NC5=O)CC4)CC3)C2)ccc1Nc1ncc(C(F)(F)F)c(N2CCCC(C)(O)C2)n1 (stereo not shown) | rat | oral, 10 mg/kg | 1 |
| CC(C)C[C@H](NC(=O)NCc1cn(-c2ccccc2C(=O)OCn2cc(F)c(=O)[nH]c2=O)nn1)C(=O)NO | male Sprague-Dawley rat | oral, 50 mg/kg | ~0.64 |
| O=C1CCC(N2Cc3cc(C4CCN(Cc5ccccc5)CC4)ccc3C2=O)C(=O)N1 (stereo not shown) | male Sprague-Dawley rat | oral, 3 mg/kg | 36.2 |
| Cc1cc(S(=O)(=O)N[C@H]2CC[C@H](CN3CCN(c4ccc(C5CCC(=O)NC5=O)c(Cl)c4)CC3)CC2)ccc1Nc1ncc(C(F)(F)F)c(N2CCC[C@](C)(O)C2)n1 (stereo partly shown) | rat | oral, 10 mg/kg | 25 |
